Screens as filed in PubChem BioAssay.
Rows were chosen to be rich in hits. Some 1.8% of all compounds tested hit in one or more screens of this group.
CHRM5 agonist: agonists of human muscarinic M5 receptor (CHRM5) | P08912 | CHO-K1 hM5 cells, Fluo-8 calcium fluorescence; 0% DMSO wells, 100% maximal acetylcholine response | activation, % at 3 µM | actives 0.19% (n = 360,000);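 active = activation above the run's mean over test compounds plus 3 SD, cut at about 23% in these data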;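 note: signal is peak over basal fluorescence ratio across the kinetic read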
Target sequence (P08912 whole entry, looked up): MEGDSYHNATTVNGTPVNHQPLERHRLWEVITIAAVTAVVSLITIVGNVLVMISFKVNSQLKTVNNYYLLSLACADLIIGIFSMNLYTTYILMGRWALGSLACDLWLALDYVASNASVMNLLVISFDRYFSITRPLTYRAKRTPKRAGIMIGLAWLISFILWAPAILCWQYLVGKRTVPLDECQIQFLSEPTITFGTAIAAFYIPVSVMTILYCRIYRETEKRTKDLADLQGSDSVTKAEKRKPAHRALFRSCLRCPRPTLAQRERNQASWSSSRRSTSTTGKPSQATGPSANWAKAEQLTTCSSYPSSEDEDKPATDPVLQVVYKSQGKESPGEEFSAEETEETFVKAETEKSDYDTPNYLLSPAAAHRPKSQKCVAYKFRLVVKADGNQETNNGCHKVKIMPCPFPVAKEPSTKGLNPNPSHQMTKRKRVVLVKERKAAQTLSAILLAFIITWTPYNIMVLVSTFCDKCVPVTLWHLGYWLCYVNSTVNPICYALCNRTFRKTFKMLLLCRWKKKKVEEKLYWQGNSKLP
M5 antag: CHRM5 antagonism in calcium assay; P08912; CHO-hM5 cells, Fluo-8 calcium fluorescence, ACh EC80; inhibition, % at 3 µM; actives 0.59% (n = 360,000);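 active = inhibition above a per-plate cutoff, the mean of that plate's test compounds plus 3 SD, cut at about 27% in these data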
M4 ag: agonists of human muscarinic M4 receptor (CHRM4); actives 0.14% (n = 360,000); CHO-K1 hM4/Gqi5, Fluo-8 calcium fluorescence; vehicle 0%, full acetylcholine response 100%; activation, % at 3 µM; AID 624127; P08173;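 active = activation above the run mean over all test wells plus 3 SD, cut at about 32% in these data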;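 note: peak over basal fluorescence ratio per well then scaled between controls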
M5 PAM: CHRM5 positive allosteric modulation; actives 0.3% (n = 360,000); CHO-K1 hM5, Fluo-8 calcium, ACh EC20 PAM; 0% = ACh EC20, 100% = ACh EC100; AID 624038; activation, % at 3 µM;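 active = activation above the run cutoff, the mean activation of all test compounds plus 3 SD, cut at about 18% in these data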
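System: CHO-K1 hM5 cells. Reagent: acetylcholine, EC20 level. Compound dosing: single dose, 3 µM nominal final test concentration. Timing: Post-acetylcholine fluorescence recording 140 s. Detection: Fluo-8 calcium fluorescence. Read-out: % activation, ACh-normalized. Benchmarks: ACh EC20 and EC100 wells. Repeats: singlicate, one well per test compound.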
CHRM4 antagonist: antagonists of human muscarinic M4 receptor (CHRM4); inhibition, % at 3 µM; actives 0.73% (n = 360,000); CHO-hM4 cells, ACh EC80, Fluo-8 calcium fluorescence; AID 624125; P08173;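 active = inhibition above its plate's cutoff, the mean inhibition of sample wells plus 3 SD, cut at about 27% in these data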
M4 PAM: positive allosteric modulators of human muscarinic M4 receptor; P08173; CHO-K1 hM4/Gqi5, Fluo-8 calcium fluorescence, ACh EC20; 0% = ACh EC20, 100% = maximal ACh; activation, % at 3 µM; actives 0.4% (n = 360,000);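 active = activation above its plate's cutoff, the mean activation of sample wells plus 3 SD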
Numbers stand for hits; 0 = inactive.

SMILES | CHRM5 agonist | M5 antag | M4 ag | M5 PAM | CHRM4 antagonist | M4 PAM
CCc1ccc(N/C(SCc2cccc(F)c2)=C(/C#N)C(=O)NCc2ccco2)cc1 | 0 | 0 | 0 | 0 | 0 | 0
Cc1onc(-c2ccccc2)c1C(=O)Nc1nnc(C(C)(C)C)s1 | 0 | 0 | 0 | 0 | 0 | 0
CCOC(=O)c1c(-c2ccc(C)o2)csc1NC(=O)COC(=O)c1cccs1 | 0 | 0 | 0 | 0 | 29 | 0
Cc1ccc(C)c(S(=O)(=O)N2CCC(c3nc4c(nnn4Cc4ccc5c(c4)OCCO5)c(=O)[nH]3)CC2)c1 | 0 | 0 | 0 | 0 | 42 | 0
O=C(COc1ccc2ccccc2c1Br)Nc1ccncc1 | 0 | 28.7 | 0 | 0 | 0 | 0
CCOC(=O)C1CCCN(C(=O)COc2ccccc2F)C1 (stereo not given) | 0 | 0 | 0 | 0 | 0 | 0
CC(OC(=O)c1cc(S(=O)(=O)N2CCOCC2)ccc1F)C(=O)NCc1ccc2c(c1)OCO2 (stereo not given) | 0 | 0 | 0 | 0 | 0 | 0
COc1cccc(Nc2ncccc2C(=O)Nc2ccccc2)c1 | 0 | 0 | 0 | 18.9 | 0 | 0
COc1cc(CNC(=O)c2cc(-c3cc(F)ccc3OCC3CCCO3)n[nH]2)cc(OC)c1 (stereo not given) | 0 | 0 | 0 | 0 | 0 | 0
CC(C)C(NC(=O)OCc1ccccc1)C(=O)NC1CCCCC1 (stereo not given) | 0 | 0 | 0 | 0 | 0 | 31
CN1CC(=O)N(CC(=O)Nc2ccc(F)cc2)c2ccccc2C1=O | 0 | 0 | 0 | 40.2 | 0 | 0
O=C(NCC(c1cccs1)N1CCOCC1)c1ccccc1NS(=O)(=O)c1ccc(Cl)c([N+](=O)[O-])c1 (stereo not given) | 0 | 42.6 | 0 | 0 | 0 | 0
CCOC(=O)N1CCN(C(=O)c2ccc(OC(C)=O)cc2)CC1 | 0 | 0 | 0 | 0 | 0 | 0
CCOc1ccccc1-c1cc(C(=O)Nc2ccc(C(=O)O)cc2)c2ccccc2n1 | 0 | 0 | 0 | 0 | 0 | 13.9
O=C(NCc1ccco1)c1ccc(CN2CCOCC2)cc1 | 0 | 0 | 0 | 19 | 0 | 0
N#CC1(NC(=O)COC(=O)c2cccc(-n3cnnn3)c2)CCCCC1 | 0 | 0 | 0 | 0 | 0 | 0
OCC[C@@H]1C[C@@H](O)[C@H](O)[C@]2(Cc3ccccc3O2)O1 | 0 | 0 | 0 | 0 | 0 | 0
Nc1c(C(=O)c2ccc(Cl)cc2)sc2nsc(SCCN3CCOCC3)c12 | 0 | 0 | 0 | 0 | 0 | 0
COc1cc(NC(=O)C2C3CCC(O3)C2C(=O)O)cc(OC)c1 (stereo not given) | 0 | 0 | 0 | 0 | 0 | 0
Cc1ccccc1C(OCCN(C(C)C)C(C)C)c1ccccc1 (stereo not given) | 0 | 99.2 | 0 | 0 | 98.7 | 0
C[N+]1(CC2COC3(CCCCC3)O2)CCCC1 (stereo not given) | 0 | 0 | 0 | 0 | 0 | 0
COc1ccc(-c2noc(CCCCC(=O)N3CCN(c4cc(C)ccc4C)CC3)n2)cc1 | 0 | 31.6 | 0 | 0 | 29.6 | 0
C[C@@H]1[C@H](O)C[C@@]23COC(=O)C2=CCC[C@@H]3[C@@]1(C)CC/C(=C/CO)CO | 0 | 0 | 0 | 0 | 0 | 0
O=C(Sc1cccc2cccnc12)c1ccccc1Br | 0 | 0 | 0 | 0 | 39 | 0
COc1ccc(-n2nnnc2C(c2ccccc2OC(F)(F)F)N2CCN(C/C=C/c3ccccc3)CC2)cc1 (stereo not given) | 0 | 0 | 0 | 0 | 0 | 0
SMILES | CHRM5 agonist | M5 antag | M4 ag | M5 PAM | CHRM4 antagonist | M4 PAM
Cc1cccc(C)c1NC(=O)CNC(=O)CCCc1c[nH]c2ccccc12 | 0 | 0 | 0 | 0 | 0 | 0
CCCCCCCCCn1ccc(=N)cc1 | 0 | 0 | 0 | 0 | 30.3 | 0
O=C(CSc1nnc(C2CC2)n1C1CC1)c1ccc(Br)s1 | 0 | 0 | 0 | 0 | 0 | 0
Cc1nccn1-c1c2c(c(C#N)c3nc4ccccc4n13)CCCC2 | 0 | 0 | 0 | 0 | 0 | 0
Cc1ccc(S(=O)(=O)Nc2ccc3nc(C)sc3c2)cc1 | 0 | 30.1 | 0 | 0 | 0 | 0
Cc1noc(C)c1C(=O)OCC(=O)Nc1ncc(Cl)c(C)c1Cl | 0 | 0 | 0 | 0 | 0 | 0
O=C(Nc1cc(S(=O)(=O)N2CCCCC2)ccc1Cl)c1ccccc1NS(=O)(=O)c1ccc(F)cc1 | 0 | 30.4 | 0 | 0 | 0 | 0
O=C(O)c1cccc2c1C(=O)N(Cc1ccncc1)C2 | 0 | 0 | 0 | 0 | 0 | 32
CCOC(=O)Cn1c(=N)n(CCOc2ccc(OC)cc2)c2ccccc21 | 0 | 0 | 0 | 0 | 0 | 0
COc1ccc(C(=O)NC2CC2)cc1OC1CCN(Cc2ccc(F)cc2F)CC1 | 0 | 0 | 0 | 0 | 0 | 0
Cn1ccc2c(-c3cccc(C=O)c3)cc3c(c21)C1CCC3O1 (stereo not given) | 0 | 0 | 0 | 0 | 0 | 0
COc1ccc2c(c1)OC[C@H]1[C@H]2N2C(=O)c3cc(Cl)ccc3NC(=O)[C@@]2(C)[C@H]1c1ccccc1 | 0 | 0 | 0 | 0 | 35.9 | 0
CCn1c(SCCN2CCCCC2)nnc1-c1ccc(S(=O)(=O)N2CCOCC2)cc1 | 0 | 0 | 0 | 0 | 32.7 | 0
CN(C)S(=O)(=O)c1ccc(NC(=O)c2cc(-c3cccs3)nc3ccccc23)cc1 | 0 | 0 | 0 | 0 | 34 | 0
O=C(Nc1ccccc1)Nc1ccc2nnsc2c1 | 0 | 44 | 0 | 0 | 30 | 0
COc1ccc(CCNCc2ccc(-c3ccccc3)cc2)cc1OC | 0 | 0 | 34 | 0 | 0 | 0
COc1cccc2sc(Nc3nc(-c4ccccn4)cs3)nc12 | 0 | 29.5 | 0 | 0 | 37.0 | 0
Cc1cc(Oc2ccc(N)cn2)ccc1Cl | 23.7 | 31.2 | 0 | 0 | 0 | 0
CCn1c2ccccc2c2nnc(SCCN3CCOCC3)nc21 | 0 | 0 | 0 | 0 | 0 | 0
CC(C)c1ccc(NS(=O)(=O)c2ccc(N3C(=O)CCC3=O)cc2)cc1 | 0 | 27 | 0 | 0 | 0 | 0
O=C(CN(Cc1ccco1)C(=O)c1ccc(F)cc1F)Nc1ccccc1C(F)(F)F | 0 | 0 | 0 | 0 | 0 | 23
N#CC(C#N)=C1C=CC=CN1/C(=C\c1ccco1)C(=O)c1ccc(-c2ccccc2)cc1 | 0 | 0 | 0 | 0 | 27.0 | 0
Cc1cc(C)c(C)c(S(=O)(=O)NCc2ccc(C(=O)N3CCN(C)CC3)cc2)c1C | 0 | 0 | 0 | 0 | 0 | 0
COc1ccc(S(=O)(=O)N(CC(=O)NCCC(C)C)c2ccccc2)cc1OC | 0 | 0 | 0 | 0 | 0 | 25
CC(C)(C)Nc1c(C2CCNCC2)nc2c(OCc3ccccc3)cccn12 | 0 | 0 | 0 | 0 | 0 | 0
CCCCN(C(=O)c1ccc(-n2nc(C)cc2C)cc1)c1c(N)n(CCC)c(=O)[nH]c1=O | 0 | 0 | 0 | 0 | 0 | 0
N#C/C(=C/c1ccc(N2CCOCC2)o1)C(=O)NC1CCCCC1 | 31 | 0 | 0 | 0 | 0 | 0
CCC(C)(C)n1nnnc1C(c1ccc(C)cc1)N1CCN(C(=O)c2ccco2)CC1 (stereo not given) | 0 | 0 | 0 | 35.0 | 0 | 0
